pIC50, pKd: −log10 of the molar value. Where “and” joins values, the source holds several entries; their conditions need not be identical. Identical values can stand only once. Entries after “also recorded” stand apart in the source; their conditions may differ. Like-named read-outs stand apart in the source and are kept apart here.

Broadly, the inhibition is the share of the control response that was lost under treatment. Usually pKd stands for −log10 of the Kd, conventionally taken in molar units. Broadly, the pIC50 is the IC50 on a negative log10 scale, so that one unit is a factor of ten. The viability is a per cent measure of how many cells are alive, often set against a control. Higher therefore signals better survival.

For data set [1], the system named is P. falciparum CQ^S-3D7. Put plainly: Growth inhibition assay. In kind it is cell-based, Plasmodium falciparum. Conditions: for inhibition at 10 µM: 3D7, 10 μM; for pIC50: one intra-erythrocytic cycle.
The subject of data set [2] is mammalian kinome (HepG2 lysate). Put plainly: In vitro kinase assay with HepG2 lysate. Conditions: HepG2 cytosolic fraction; 1 and 5 μM. In kind it is biochemical, human. The method in brief: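 HepG2 cells (10^7) were lysed for 1 h at 4 °C in 20 mM Tris (pH 7.7), 0.5 % NP-40, 200 mM NaCl, 50 mM NaF, 0.2 mM orthovanadate, protease inhibitors and 0.1 % 2-mercaptoethanol. The lysate was spun at 13,000 rpm for 10 min. Kinase activity of the supernatant was measured by ADP-Glo luminescence with test compound at 1 and 5 μM.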

Data set [3] has as its target recombinant 6xHis-CDPK1 protein (rPfCDPK1) (Plasmodium falciparum, UniProt P62344). The data set can be described thus: Microscale thermophoresis. In kind it is binding. In a few lines: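 Recombinant 6xHis-PfCDPK1 (10 μM) in HEPES-NaCl (pH 7.5) with 0.05 % Tween-20 was labelled with 30 μM cysteine-reactive red maleimide dye for 30 min at RT in the dark. It was then column-purified, keeping fractions below 1000 fluorescence counts. Test compound was serially titrated (4.8 nM–80 μM or 2.4 nM–40 μM) against constant labelled protein and premixed 10 min at RT in the dark. MST was run at RT, 20 % LED and 40 % MST power.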
A general note: In MST a laser heats a spot of the sample, and binding alters the fluorescence response.

A further data set deals with rPfCDPK1 (Plasmodium falciparum, UniProt P62344). Put plainly: In vitro kinase assay. In kind it is biochemical. In a few lines:
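100 ng 6xHis-CDPK1 per reaction in 100 mM Tris-Cl pH 7.4, 50 mM MgCl2, 2.5 mM DTT, 2.5 mM MnCl2, with or without Ca2+ (2.5 mM EGTA). Dephosphorylated bovine casein substrate. Enzyme pre-incubated with test compound (1 or 5 µM) for 20 min at RT. ATP-started reaction run 1 h at 30 °C. ADP formation read by ADP-Glo luminescence.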

A further data set has as its system P. falciparum CQ^R-RKL-9. Put plainly: Growth inhibition assay. In kind it is cell-based, Plasmodium falciparum.
For a further data set, the system named is human RBCs. Put plainly: Hemolytic activity. In kind it is cell-based. The note with it: 1.5–800 μM. In a few lines:
(§1)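 Washed human RBCs (10 %, v/v) were resuspended in PBS (pH 7.4) and incubated with test compound at 1.5–800 μM for 1 h at 37 °C. After centrifugation, supernatant absorbance was read at 415 nm. RBCs treated with 1 % (v/v) Triton X-100 were the positive control. Run in triplicate.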

The nature of another data set: Hemolytic activity. Conditions: human, red blood cell suspension (10 %, v/v), pH 7.4. In kind it is cell-based, human. In a few lines:
as §1

The next data set deals with HepG2 cells. The data set can be described thus: MTT cytotoxicity assay. In kind it is cell-based, human. The note with it: HepG2; 2–500 μM. The method in brief:
(§2)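 Cells were seeded in DMEM with 10 % FBS (HEK293 2 × 10^4 per well; HepG2 10^4 per well) and incubated overnight at 37 °C in 5 % CO2. Test compound was added at 2.5–600 μM (HEK293) or 2–500 μM (HepG2) for 24 h at 37 °C, with untreated cells as control. MTT was added (stock 5 mg/mL in PBS), formazan was dissolved in DMSO, and absorbance read at 570 nm. Run in triplicate.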
Background: Tetrazolium assays rely on reduction of a dye to a coloured formazan, in cell work by metabolically active cells.

Data set [4] is described as follows: MTT cytotoxicity assay. In kind it is cell-based, human. Conditions: human, HepG2 cells. In a few lines: as §2
In another data set the test system is CQ^S-3D7 P. falciparum. Put plainly: Growth progression analysis / blood stage-specific effect. In kind it is cell-based, Plasmodium falciparum.
Data set [5] concerns hemozoin in synchronized ring-stage parasites. Put plainly: Hemozoin assay. In kind it is cell-based, Plasmodium falciparum. The note with it: 10 μM; 30 h. In a few lines:
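P. falciparum cultures were synchronized at ring stage, held at 6 % parasitemia, and treated with test compound for 30 h in triplicate. Cells were then treated with 2.5 % SDS in 0.1 M sodium bicarbonate (pH 8.8) for 10 min at RT and centrifuged. The pellet was resuspended in 5 % SDS/50 mM NaOH for 30 min. Monomeric heme was read as A405 minus A750.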

Another data set deals with HEK293 cells. The data set can be described thus: MTT cytotoxicity assay. Conditions: HEK293; 2.5–600 μM. In kind it is cell-based, human. The method in brief: as §2
A short description of data set [6]: MTT cytotoxicity assay. In kind it is cell-based, human. The note with it: human, HEK293 cells. In a few lines: as §2
The subject of a further data set is PfCDPK1. Conditions: cited from earlier work.
Data set [7] has as its system P. falciparum CQ^S-3D7. The note with it: stated IC50 of the standard drug, used as positive control; ref not given; cited from earlier work.
Where [8] appears, read: Plasmodium falciparum, CQ^S-3D7.
Setting [9] is: Plasmodium falciparum, 3D7, CQ^S-3D7.

rPfCDPK1, sequence (P62344 whole entry): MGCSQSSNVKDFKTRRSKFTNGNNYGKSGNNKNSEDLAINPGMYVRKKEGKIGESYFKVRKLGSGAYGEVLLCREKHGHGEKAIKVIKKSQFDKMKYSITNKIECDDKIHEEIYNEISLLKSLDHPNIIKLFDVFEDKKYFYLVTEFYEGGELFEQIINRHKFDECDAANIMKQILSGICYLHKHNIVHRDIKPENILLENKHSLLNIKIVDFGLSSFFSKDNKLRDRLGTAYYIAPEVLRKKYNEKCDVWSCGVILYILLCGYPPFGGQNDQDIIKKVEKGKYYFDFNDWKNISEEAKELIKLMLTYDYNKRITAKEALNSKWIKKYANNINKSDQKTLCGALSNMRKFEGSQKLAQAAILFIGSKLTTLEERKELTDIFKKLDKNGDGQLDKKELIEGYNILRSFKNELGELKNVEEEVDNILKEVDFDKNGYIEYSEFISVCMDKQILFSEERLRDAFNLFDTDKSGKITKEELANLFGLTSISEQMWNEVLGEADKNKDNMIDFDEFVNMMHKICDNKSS
recombinant 6xHis-CDPK1 protein (rPfCDPK1), sequence (P62344 whole entry): as above

For `O=C(/C=C/c1cn(Cc2cn(-c3ccnc4cc(Cl)ccc34)nn2)c2ccccc12)c1cccc(Br)c1` [7f, (E)-1-(3-bromophenyl)-3-(1-((1-(7-chloroquinolin-4-yl)-1H-1,2,3-triazol-4-yl)methyl)-1H-indol-3-yl)prop-2-en-1-one], the inhibition at 10 µM in the data set on P. falciparum CQ^S-3D7 [1] (setting [8]) is over 50%.
Compound `O=C(/C=C/c1cn(Cc2cn(-c3ccnc4cc(Cl)ccc34)nn2)c2ccccc12)c1ccccc1Cl` [7h, (E)-1-(2-chlorophenyl)-3-(1-((1-(7-chloroquinolin-4-yl)-1H-1,2,3-triazol-4-yl)methyl)-1H-indol-3-yl)prop-2-en-1-one] gave an inhibition at 10 µM in the data set on P. falciparum CQ^S-3D7 [1] (setting [8]) of over 50%.
Take `COc1ccccc1C(=O)/C=C/c1cn(Cc2cn(-c3ccnc4cc(Cl)ccc34)nn2)c2ccccc12` [7l, (E)-3-(1-((1-(7-chloroquinolin-4-yl)-1H-1,2,3-triazol-4-yl)methyl)-1H-indol-3-yl)-1-(2-methoxyphenyl)prop-2-en-1-one]: the “inhibition of host kinase activity in words” value in [2] was “no inhibition of the host kinase activity”. In addition, the pKd in [3] is 4.76. In addition, the “PI of PfCDPK1 (inhibition of phosphorylation activity)” value on rPfCDPK1 (1 μM) is 71.9%. In the data set on P. falciparum CQ^S-3D7 [1] (setting [9]), this compound gave a pIC50 of 5.62.
Turning to `COc1ccc(C(=O)/C=C/c2cn(Cc3cn(-c4ccnc5cc(Cl)ccc45)nn3)c3ccccc23)cc1` [7n, (E)-3-(1-((1-(7-chloroquinolin-4-yl)-1H-1,2,3-triazol-4-yl)methyl)-1H-indol-3-yl)-1-(4-methoxyphenyl)prop-2-en-1-one], the inhibition at 10 µM in the data set with P. falciparum CQ^S-3D7 [1] (setting [8]) was over 50%.
Compound `O=C(/C=C/c1cn(Cc2cn(-c3ccnc4cc(Cl)ccc34)nn2)c2ccccc12)c1cccs1` [7p, (E)-3-(1-((1-(7-chloroquinolin-4-yl)-1H-1,2,3-triazol-4-yl)methyl)-1H-indol-3-yl)-1-(thiophen-2-yl)prop-2-en-1-one] gave an inhibition at 10 µM in the data set on P. falciparum CQ^S-3D7 [1] (setting [8]) of over 50%.
For the compound `Cc1ccccc1C(=O)/C=C/c1cn(Cc2cn(-c3ccnc4cc(Cl)ccc34)nn2)c2ccccc12` [7r, (E)-3-(1-((1-(7-chloroquinolin-4-yl)-1H-1,2,3-triazol-4-yl)methyl)-1H-indol-3-yl)-1-o-tolylprop-2-en-1-one], the negative logarithm of the IC50 (pIC50) in the data set with P. falciparum CQ^R-RKL-9 (CQ^R-RKL-9, one intra-erythrocytic cycle) is 5.57; in the data set with P. falciparum CQ^S-3D7 [1] (CQ^S-3D7) it was 5.74; with P. falciparum CQ^S-3D7 [1] (setting [9]), 5.46. Further, the “Resistance Index (RI)” value in the data set on P. falciparum CQ^R-RKL-9 (IC50 CQ^R-RKL-9/CQ^S-3D7) is recorded as 1.49. For the same compound, in the data set on human RBCs, the “hemolytic activity in words” value is “no significant lysis; also recorded: no apparent hemolytic activity”. For the same compound, the hemolysis at 1 h, 50 µM in “Hemolytic activity” came to 2.3%. The same compound showed a hemolysis at 1 h, 800 µM in the data set “Hemolytic activity” of 5.9%. The cytotoxicity in words result in the data set on HepG2 cells and with HEK293 cells was “non-cytotoxic” in each case. Also, the viability at 24 h, 100 µM in the data set “MTT cytotoxicity assay [4]” and in the data set “MTT cytotoxicity assay [6]” was over 90% each time. Besides, in data set [2], the “inhibition of host kinase activity in words” value is given as “no inhibition of the host kinase activity; also recorded: no inhibitory effect on the human kinome; also recorded: no inhibitory effect on the human kinases”. Further, the pKd in [3] was 5.14. Besides, the “intra-erythrocytic progression: stage affected” value in the data set on CQ^S-3D7 P. falciparum is given as “effective against the mature stages of the parasite”. Further, in the data set with CQ^S-3D7 P. falciparum (ring stage treated at IC50 concentration, 40 and 56 h post-treatment), the “growth progression, morphology” value is on record as “stuck at the trophozoite stage with altered morphology”. Moreover, at rPfCDPK1 (read-out: PI of PfCDPK1 (inhibition of phosphorylation activity), 1 μM), the inhibition at 1 µM came to 45.5%. Also, the inhibition at 5 µM at rPfCDPK1 (read-out: PI of PfCDPK1 (inhibition of phosphorylation activity), 5 μM) is 43.8%. Also, in data set [5], the “free monomeric heme (control-free heme)” value is 48.8% and 48%. The compound also yielded an inhibition at 10 µM in the data set with P. falciparum CQ^S-3D7 [1] (setting [8]) of over 50%.
`CCCCCC(=O)NCCc1c[nH]c2ccccc12` [A, N-[2-(1H-indol-3-yl)ethyl]hexanamide]: the “PfCDPK1 inhibition potency in words” value in the data set on PfCDPK1 was “sub-micromolar potency”.
Regarding `CCN(CC)CCCC(C)Nc1ccnc2cc(Cl)ccc12` (stereo not drawn) [CQ, chloroquine], in the data set on P. falciparum CQ^S-3D7 [7], the negative logarithm of the IC50 (pIC50) was 7.60.
In the case of `O=Cc1cn(Cc2cn(-c3ccnc4cc(Cl)ccc34)nn2)c2ccccc12` [compound 9, 1-((1-(7-chloroquinolin-4-yl)-1H-1,2,3-triazol-4-yl)methyl)-1H-indole-3-carbaldehyde], in the data set on P. falciparum CQ^S-3D7 [1] (at the tested concentration, CQ^S 3D7), the “growth inhibition in words” value is given as “poor inhibition; also recorded: not a good inhibitor”.

The values above are taken from article PMC10847618 (Heliyon, 2024).
